Data taken from ChEMBL document CHEMBL3785019, “Dihydropyrazole derivatives as telomerase inhibitors: Structure-based design, synthesis, SAR and anticancer evaluation in vitro and in vivo” (Eur J Med Chem, 2016).

Legend:
Bcap37 = assay: Cytotoxicity against human Bcap37 cells after 48 hrs by MTT assay; type: functional, cell-based
Method in brief: (§1)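 Tumor cells in log phase in RPMI 1640 + 10% FBS, seeded at 3×10^4 cells mL-1 and incubated 24 h (37 °C, 5% CO2). Test samples added at pre-set concentrations (6 wells each), doxorubicin as reference; 48 h exposure. MTT (2.5 mg·mL-1 in PBS) added for 4 h, formazan dissolved in DMSO, A570 read.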

[1] = target: Telomerase reverse transcriptase (Homo sapiens, UniProt O14746); assay: Inhibition of telomerase in human MGC-803 cells after 24 hrs by TRAP-PCR-ELISA assay; type: cell-based
Method in brief: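 Cells lysed in RIPA on ice for 30 min; extract incubated with TRAP mix at 25 °C for 30 min, then 35 PCR cycles. Products hybridized to DIG probe, captured on streptavidin, detected with peroxidase anti-DIG at 490 nm; mean±SD.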

[2] = Cytotoxicity against human PC3 cells after 48 hrs by MTT assay; type: functional, cell-based, PC-3; method in brief: as §1
[3] = Cytotoxicity against human MGC803 cells after 48 hrs by MTT assay; type: functional, cell-based, MGC-803; method in brief: as §1
HepG2 = assay: Cytotoxicity against human HepG2 cells after 48 hrs by MTT assay; type: functional, cell-based; method in brief: as §1
[4] = Homo sapiens, Bcap37, 48 h, read-out: IC50
[5] = Homo sapiens, PC-3, 48 h, read-out: IC50
[6] = Homo sapiens, MGC-803, 48 h, read-out: IC50
[7] = Homo sapiens, HepG2, 48 h, read-out: IC50

Chain of Telomerase reverse transcriptase (O14746 whole entry): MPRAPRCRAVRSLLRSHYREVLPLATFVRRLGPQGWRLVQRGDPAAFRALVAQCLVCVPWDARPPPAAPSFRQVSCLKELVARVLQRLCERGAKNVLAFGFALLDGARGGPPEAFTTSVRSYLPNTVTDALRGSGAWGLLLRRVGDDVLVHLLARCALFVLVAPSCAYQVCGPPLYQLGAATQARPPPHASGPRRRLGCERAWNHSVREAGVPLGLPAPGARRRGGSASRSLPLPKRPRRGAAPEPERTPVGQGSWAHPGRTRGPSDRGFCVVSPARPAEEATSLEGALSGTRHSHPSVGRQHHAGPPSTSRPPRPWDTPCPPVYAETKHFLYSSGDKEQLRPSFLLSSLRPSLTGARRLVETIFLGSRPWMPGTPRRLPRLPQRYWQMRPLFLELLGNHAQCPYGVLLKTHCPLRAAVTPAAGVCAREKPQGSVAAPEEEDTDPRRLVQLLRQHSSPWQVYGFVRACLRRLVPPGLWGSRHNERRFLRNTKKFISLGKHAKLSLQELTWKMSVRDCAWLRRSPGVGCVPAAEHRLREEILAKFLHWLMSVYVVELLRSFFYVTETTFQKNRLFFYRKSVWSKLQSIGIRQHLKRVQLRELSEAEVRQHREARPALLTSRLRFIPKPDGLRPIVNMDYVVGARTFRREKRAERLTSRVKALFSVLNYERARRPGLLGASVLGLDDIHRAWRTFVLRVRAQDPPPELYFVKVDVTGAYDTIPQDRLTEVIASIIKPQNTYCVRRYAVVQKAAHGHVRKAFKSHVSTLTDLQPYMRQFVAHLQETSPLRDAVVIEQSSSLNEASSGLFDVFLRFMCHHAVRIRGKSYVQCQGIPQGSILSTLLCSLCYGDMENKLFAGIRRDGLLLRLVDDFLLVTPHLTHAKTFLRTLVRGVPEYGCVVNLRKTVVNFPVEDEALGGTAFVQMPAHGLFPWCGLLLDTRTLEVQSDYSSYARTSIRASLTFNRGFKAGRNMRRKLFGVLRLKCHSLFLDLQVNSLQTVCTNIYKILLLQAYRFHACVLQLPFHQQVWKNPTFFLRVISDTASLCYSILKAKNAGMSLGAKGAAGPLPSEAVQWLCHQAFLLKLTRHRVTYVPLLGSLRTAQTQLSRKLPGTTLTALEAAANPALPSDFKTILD

Row | Compound | IC50 (Bcap37; [4]) [µM] | IC50 [1] [µM] | IC50 ([2]; pc-3) | IC50 ([3]; mgc-803) | IC50 (HepG2; hepg2) | IC50 [2, 5] [µM] | IC50 [3, 6] [µM] | IC50 (HepG2; [7]) [µM] | IC50 (Bcap37; bcap37)
1 | O=C(CN1CCC(Cl)CC1)N1N=C(c2cc3ccccc3oc2=O)CC1c1ccccc1 (centres undefined) | 24.2 | 57.8 | Not Active | Not Active | Not Active | – | – | – | –
2 | CC(=O)Oc1ccccc1C1CC(C)=NN1C(=O)CN(C(C)C)C(C)C (centres undefined) | 19.4 | – | – | – | – | 24.5 | 20.1 | 34.1 | –
3 | CC1=NN(C(=O)c2ccccc2Cl)C(c2ccccc2O)C1 (centres undefined) | 30.2 | – | – | – | – | 42.5 | 18.3 | 25.2 | –
4 | CC1=NN(C(=O)CN2CC(C)CC(C)C2)C(c2ccccc2O)C1 (centres undefined) | 20.9 | – | – | – | – | 36.4 | 30.7 | 51.9 | –
5 | CCN(CC)CC(=O)N1N=C(c2cc3ccccc3oc2=O)CC1c1ccccc1 (centres undefined) | 3.5 | 5.57 | – | – | – | 6.41 | 8.52 | 11.4 | –
6 | CC1=NN(C(=O)CN2CCN(C(=O)OC(C)(C)C)CC2)C(c2ccccc2O)C1 (centres undefined) | 6.74 | 6.77 | – | – | – | 3.44 | 17.6 | 5 | –
7 | CC1=NN(C(=O)CN2CCCC2)C(c2ccccc2O)C1 (centres undefined) | 5.35 | 5.44 | – | – | – | 6.67 | 17.9 | 5.54 | –
8 | CC1=NN(C(=O)CCl)C(c2cc(Br)ccc2O)C1 (centres undefined) | 32.3 | 3.17 | – | – | – | 8.89 | 13.5 | 16.3 | –
9 | CC1=NN(C(=O)CN2CCSCC2)C(c2ccccc2O)C1 (centres undefined) | 20.6 | – | – | – | – | 29.2 | 31.5 | 45.3 | –
10 | CC1=NN(C(=O)c2ccc([N+](=O)[O-])cc2)C(c2ccccc2O)C1 (centres undefined) | 45.2 | – | – | – | – | 36.6 | 50 | 30.1 | –
11 | Cc1ccc(S(=O)(=O)N2N=C(c3cc4ccccc4oc3=O)CC2c2ccccc2)cc1 (centres undefined) | 30.3 | – | – | – | Not Active | 48.6 | 50.2 | – | –
12 | CC1=NN(C(=O)CN2CCC(c3ccccc3)CC2)C(c2ccccc2O)C1 (centres undefined) | 33.7 | – | – | – | – | 20.4 | 12.3 | 23.3 | –
13 | CC(C)(C)NCC(=O)N1N=C(c2cc3ccccc3oc2=O)CC1c1ccccc1 (centres undefined) | 36.2 | – | – | – | – | 16.4 | 15.4 | 31.4 | –
14 | CC1=NN(C(=O)c2ccc(C)cc2)C(c2cc(Br)cc(Br)c2O)C1 (centres undefined) | – | – | – | – | Not Active | 41.2 | 56.5 | – | Not Active
15 | CC1CCCCN1CC(=O)N1N=C(c2cc3ccccc3oc2=O)CC1c1ccccc1 (centres undefined) | – | – | – | Not Active | Not Active | 36.3 | – | – | Not Active
16 | CC1=NN(C(=O)COc2ccc(Cl)cc2)C(c2cc(Br)cc(Br)c2O)C1 (centres undefined) | 46.3 | – | – | – | Not Active | 40.2 | 50 | – | –
17 | CCC(=O)N1N=C(C)CC1c1cc(Br)ccc1O (centres undefined) | 20.8 | – | – | – | Not Active | 37.8 | 50.3 | – | –
18 | CC1CC(C)CN(CC(=O)N2N=C(c3cc4ccccc4oc3=O)CC2c2ccccc2)C1 (centres undefined) | – | – | Not Active | Not Active | Not Active | – | – | – | Not Active
19 | CC1=NN(C(=O)CCc2ccccc2)C(c2cc(Br)ccc2O)C1 (centres undefined) | 41.3 | – | – | – | – | 16.2 | 21.2 | 17.9 | –
20 | CC1=NN(C(=O)CN(CC(C)C)CC(C)C)C(c2ccccc2O)C1 (centres undefined) | 40.5 | – | – | – | – | 32.2 | 30 | 49.2 | –

Row | Compound | IC50 (Bcap37; [4]) [µM] | IC50 [1] [µM] | IC50 ([2]; pc-3) | IC50 ([3]; mgc-803) | IC50 (HepG2; hepg2) | IC50 [2, 5] [µM] | IC50 [3, 6] [µM] | IC50 (HepG2; [7]) [µM] | IC50 (Bcap37; bcap37)
21 | O=C(CNC1CCCCC1)N1N=C(c2cc3ccccc3oc2=O)CC1c1ccccc1 (centres undefined) | 38.3 | – | – | – | – | 48.5 | 26.4 | 34.4 | –
22 | CN1CCN(CC(=O)N2N=C(c3cc4ccccc4oc3=O)CC2c2ccccc2)CC1 (centres undefined) | 16.9 | – | – | – | – | 25.8 | 46.1 | 33.1 | –
23 | CC1=NN(C(=O)CN2CCCC(C)C2)C(c2ccccc2O)C1 (centres undefined) | 35.6 | – | – | – | – | 35.5 | 42.9 | 17.9 | –
24 | CC1=NN(C(=O)/C=C/c2ccccc2)C(c2ccccc2O)C1 (centres undefined) | – | – | – | – | – | 42 | 39.6 | 29 | Not Active
25 | CC1CCCN(CC(=O)N2N=C(c3cc4ccccc4oc3=O)CC2c2ccccc2)C1 (centres undefined) | – | – | – | Not Active | Not Active | 28.3 | – | – | Not Active
26 | O=C(CNC1CC1)N1N=C(c2cc3ccccc3oc2=O)CC1c1ccccc1 (centres undefined) | – | – | – | Not Active | Not Active | 28.5 | – | – | Not Active
27 | CC1=NN(C(=O)COc2ccc(Cl)cc2)C(c2cc(Br)ccc2O)C1 (centres undefined) | 36.8 | – | – | – | Not Active | 49 | 23.6 | – | –
28 | CCN(CC)CC(=O)N1N=C(C)CC1c1ccccc1O (centres undefined) | 45.7 | – | – | – | – | 25.9 | 39.8 | 51.6 | –
29 | CC1=NN(S(=O)(=O)c2ccc([N+](=O)[O-])cc2)C(c2cc(Br)cc(Br)c2O)C1 (centres undefined) | – | – | – | – | Not Active | 50 | 40.1 | – | Not Active
30 | CC1=NN(C(=O)c2ccc(C)cc2)C(c2ccccc2O)C1 (centres undefined) | 9.97 | – | – | – | – | 40.6 | 26.3 | 11.3 | –
31 | CC1=NN(C(=O)CN2CCC(Cl)CC2)C(c2ccccc2O)C1 (centres undefined) | 28.6 | – | – | – | – | 34.8 | 30.3 | 42.1 | –
32 | CC1=NN(S(=O)(=O)c2ccc(C)cc2)C(c2cc(Br)ccc2O)C1 (centres undefined) | 36.8 | – | – | – | – | 33.2 | 30.7 | 20.8 | –
33 | Cc1ccc(C(=O)N2N=C(c3cc4ccccc4oc3=O)CC2c2ccccc2)cc1 (centres undefined) | 26.1 | – | – | – | – | 13.2 | 31.3 | 52.3 | –
34 | CCN(CC)C1CCN(CC(=O)N2N=C(c3cc4ccccc4oc3=O)CC2c2ccccc2)CC1 (centres undefined) | 15.5 | – | – | – | – | 26.1 | 32.4 | 19.3 | –
35 | CC1=NN(C(=O)CCc2ccccc2)C(c2cc(Br)cc(Br)c2O)C1 (centres undefined) | 27.2 | – | – | – | – | 11.3 | 17.1 | 9.17 | –
36 | CC1=NN(C(=O)CN(C(C)C)C(C)C)C(c2ccccc2O)C1 (centres undefined) | 4.96 | – | – | – | – | 32.3 | 31.2 | 15.1 | –
37 | CC(C)(C)OC(=O)N1CCN(CC(=O)N2N=C(c3cc4ccccc4oc3=O)CC2c2ccccc2)CC1 (centres undefined) | 29.7 | – | – | Not Active | – | 36.4 | – | 28.4 | –
38 | CC1=NN(C(=O)c2ccc(C)cc2)C(c2cc(Br)ccc2O)C1 (centres undefined) | 32.6 | – | – | – | – | 41.2 | 21 | 23.2 | –
39 | O=C(CN1CCCC1)N1N=C(c2cc3ccccc3oc2=O)CC1c1ccccc1 (centres undefined) | – | – | – | Not Active | – | 50.2 | – | 44.3 | Not Active
40 | COc1cccc2c1C(=O)c1c(O)c3c(c(O)c1C2=O)C[C@@](O)(C(=O)CO)C[C@@H]3O[C@H]1C[C@H](N)[C@H](O)[C@H](C)O1 [DOXORUBICIN] | 1.12 | – | – | – | – | 0.87 | – | 1.34 | –
